In ChEMBL document CHEMBL3112583, “Modular construction of quaternary hemiaminal-based inhibitor candidates and their in cellulo assessment with HIV-1 protease” (Bioorg Med Chem, 2013):
Active and inactive are the calls of the source. No cut-off for these calls is given here.

What was measured:
[1] = target: Protease (Human immunodeficiency virus 1) (UniProt Q9YQ12); assay: Inhibition of HIV-1 protease in human T cells assessed as increase in eGFP expression at 0.1 uM after 24 hrs by flow cytometry; assay type: cell-based; conditions: T-cell
MDR1 (ABCB1, P-gp) [2] = target: T1, MDR1 (ABCB1, P-gp) (Homo sapiens, UniProt P08183); assay: Inhibition of MDR1 (unknown origin) expressed in mouse NIH/3T3 cells assessed as inhibition of mitoxatrone efflux at 2 uM after 1 hr by FACS analysis; assay type: cell-based; conditions: NIH/3T3 cells expressing MDR1, probe mitoxantrone (printed: mitoxatrone)
[3] = Cytotoxicity against mouse NIH/3T3 cells expressing pgp assessed as cell survival after 72 hrs by MTT assay; conditions: NIH/3T3 cells expressing P-gp
[4] = Cytotoxicity against human HEK293 cells assessed as cell survival after 72 hrs by MTT assay
[5] = target: Protease (Human immunodeficiency virus 1) (UniProt Q9YQ12); assay: Inhibition of HIV-1 protease in human T cells assessed as increase in eGFP expression at 1 to 100 uM after 24 hrs by flow cytometry; assay type: cell-based; conditions: T-cell
How it was run: (§1)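 SupT1 T cells carry an HIV-1 protease–Gal4 fusion under a tetracycline-inducible promoter and a Gal4-responsive eGFP reporter. They were kept in RPMI 1640 with 10% FBS and 1% penicillin/streptomycin at 37 °C in 5% CO₂. Cells were grown 24 h with 1–100 µM compound, with indinavir (0.0001–10 µM) as reference, then induced with […] doxycycline. eGFP was read 48 h later by flow cytometry (ex 488/em 530 nm).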

[6] = Cytotoxicity against mouse NIH/3T3 cells assessed as cell survival after 72 hrs by MTT assay
MDR1 (ABCB1, P-gp) [7] = target: T1, MDR1 (ABCB1, P-gp); assay: Inhibition of MDR1 (unknown origin) expressed in mouse NIH/3T3 cells assessed as inhibition of mitoxatrone efflux at 10 uM after 1 hr by FACS analysis; assay type: cell-based, NIH3T3; conditions: NIH/3T3 cells expressing MDR1, probe mitoxantrone (printed: mitoxatrone)
Protease [8] = target: T2, Protease (Human immunodeficiency virus 1, UniProt Q9YQ12); assay: Inhibition of HIV-1 recombinant protease using DABCYL-GABA-Ser-Asn-Tyr-Pro-Ile-Val-Gln-EDANS as substrate incubated for 30 mins prior to substrate addition by Hanes plot analysis
BCRP (ABCG2) [9] = target: T3, BCRP (ABCG2) (Homo sapiens, UniProt Q9UNQ0); assay: Inhibition of BCRP (unknown origin) expressed in mouse NIH/3T3 cells assessed as inhibition of mitoxatrone efflux at 10 uM after 1 hr by FACS analysis; assay type: cell-based, NIH3T3; conditions: NIH/3T3 cells expressing BCRP, probe mitoxantrone (printed: mitoxatrone)
T3 sequence (Q9UNQ0 whole entry): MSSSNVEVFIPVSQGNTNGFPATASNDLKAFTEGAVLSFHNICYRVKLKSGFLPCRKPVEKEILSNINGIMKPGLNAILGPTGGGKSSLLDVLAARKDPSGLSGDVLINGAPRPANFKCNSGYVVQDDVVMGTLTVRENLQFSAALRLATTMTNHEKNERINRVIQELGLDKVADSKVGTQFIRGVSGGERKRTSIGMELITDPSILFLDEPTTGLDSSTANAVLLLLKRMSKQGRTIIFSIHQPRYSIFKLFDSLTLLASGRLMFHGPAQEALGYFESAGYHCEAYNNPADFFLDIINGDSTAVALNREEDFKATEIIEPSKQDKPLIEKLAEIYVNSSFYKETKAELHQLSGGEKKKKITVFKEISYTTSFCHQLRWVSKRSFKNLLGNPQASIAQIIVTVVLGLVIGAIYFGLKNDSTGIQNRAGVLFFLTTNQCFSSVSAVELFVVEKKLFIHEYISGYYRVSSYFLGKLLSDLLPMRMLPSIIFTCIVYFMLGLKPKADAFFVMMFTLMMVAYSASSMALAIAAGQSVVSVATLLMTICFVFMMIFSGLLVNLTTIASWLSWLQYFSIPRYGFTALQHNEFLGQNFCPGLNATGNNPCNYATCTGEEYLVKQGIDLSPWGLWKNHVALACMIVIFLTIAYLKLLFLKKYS

Protease [10] = target: T2, Protease; assay: Inhibition of HIV-1 recombinant protease using DABCYL-GABA-Ser-Asn-Tyr-Pro-Ile-Val-Gln-EDANS as substrate incubated for 30 mins prior to substrate addition by Dixon plot analysis
[11] = Cytotoxicity against human HEK293 cells expressing BCRP assessed as cell survival after 72 hrs by MTT assay
BCRP (ABCG2) [12] = target: T3, BCRP (ABCG2); assay: Inhibition of BCRP (unknown origin) expressed in mouse NIH/3T3 cells assessed as inhibition of mitoxatrone efflux at 2 uM after 1 hr by FACS analysis; assay type: cell-based, NIH3T3; conditions: NIH/3T3 cells expressing BCRP, probe mitoxantrone (printed: mitoxatrone)
Protease [13] = target: T2, Protease; assay: Inhibition of HIV-1 recombinant protease using DABCYL-GABA-Ser-Asn-Tyr-Pro-Ile-Val-Gln-EDANS as substrate incubated for 30 mins prior to substrate addition by Lineweaver-Burk plot analysis
[14] = Cytotoxicity against human HEK293 cells assessed as cell survival after 72 hrs by MTT assay; remark: listed apart in the source
[15] = Cytotoxicity against human HEK293 cells expressing BCRP assessed as cell survival after 72 hrs by MTT assay; remark: listed apart in the source
[16] = Cytotoxicity against mouse NIH/3T3 cells assessed as cell survival after 72 hrs by MTT assay; remark: listed apart in the source
[17] = Cytotoxicity against mouse NIH/3T3 cells expressing pgp assessed as cell survival at >30 to 50 uM after 72 hrs by MTT assay; assay type: ADME, cell-based, NIH3T3; conditions: NIH/3T3 cells expressing P-gp
[18] = target: Protease (Human immunodeficiency virus 1) (UniProt Q9YQ12); assay: Inhibition of HIV-1 protease in human T cells assessed as increase in eGFP expression at >20 uM after 24 hrs by flow cytometry; assay type: cell-based; conditions: T-cell; how it was run: as §1
NIH3T3 = assay: (§2) Cytotoxicity against mouse NIH/3T3 cells expressing pgp assessed as cell survival after 72 hrs by MTT assay; assay type: ADME, cell-based; conditions: nih3t3, 72 h
HEK293 [19] = assay: Cytotoxicity against human HEK293 cells expressing BCRP assessed as cell survival after 72 hrs by MTT assay; assay type: ADME, cell-based; conditions: hek293, 72 h
How it was run: (§3)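 HEK293 cells stably transfected with BCRP, or with empty vector (HEK293-pcDNA3) as parental control, kept in high-glucose DMEM with 10% FBS, 1% penicillin/streptomycin and 0.75 mg/mL G418, at 37 °C in humidified 5% CO₂. Cells were exposed for 72 h to increasing compound concentrations, and survival was read by MTT colorimetric assay. IC50 is the mean ± sd of at least three independent experiments.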

[20] = Cytotoxicity against mouse NIH/3T3 cells assessed as cell survival after 72 hrs by MTT assay; assay type: cell-based, NIH3T3
HEK293 [21] = assay: Cytotoxicity against human HEK293 cells assessed as cell survival after 72 hrs by MTT assay; assay type: cell-based; conditions: hek293, 72 h; how it was run: as §3
[22] = as §2; assay type: ADME, cell-based, NIH3T3; conditions: NIH/3T3 cells expressing P-gp

T2 sequence (Q9YQ12 whole entry): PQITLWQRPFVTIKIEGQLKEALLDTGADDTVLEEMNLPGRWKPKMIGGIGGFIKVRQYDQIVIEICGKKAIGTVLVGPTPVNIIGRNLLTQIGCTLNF
Protease (Human immunodeficiency virus 1), sequence (Q9YQ12 as listed by the source): as the sequence (Q9YQ12 whole entry) above
T1 sequence (P08183 whole entry): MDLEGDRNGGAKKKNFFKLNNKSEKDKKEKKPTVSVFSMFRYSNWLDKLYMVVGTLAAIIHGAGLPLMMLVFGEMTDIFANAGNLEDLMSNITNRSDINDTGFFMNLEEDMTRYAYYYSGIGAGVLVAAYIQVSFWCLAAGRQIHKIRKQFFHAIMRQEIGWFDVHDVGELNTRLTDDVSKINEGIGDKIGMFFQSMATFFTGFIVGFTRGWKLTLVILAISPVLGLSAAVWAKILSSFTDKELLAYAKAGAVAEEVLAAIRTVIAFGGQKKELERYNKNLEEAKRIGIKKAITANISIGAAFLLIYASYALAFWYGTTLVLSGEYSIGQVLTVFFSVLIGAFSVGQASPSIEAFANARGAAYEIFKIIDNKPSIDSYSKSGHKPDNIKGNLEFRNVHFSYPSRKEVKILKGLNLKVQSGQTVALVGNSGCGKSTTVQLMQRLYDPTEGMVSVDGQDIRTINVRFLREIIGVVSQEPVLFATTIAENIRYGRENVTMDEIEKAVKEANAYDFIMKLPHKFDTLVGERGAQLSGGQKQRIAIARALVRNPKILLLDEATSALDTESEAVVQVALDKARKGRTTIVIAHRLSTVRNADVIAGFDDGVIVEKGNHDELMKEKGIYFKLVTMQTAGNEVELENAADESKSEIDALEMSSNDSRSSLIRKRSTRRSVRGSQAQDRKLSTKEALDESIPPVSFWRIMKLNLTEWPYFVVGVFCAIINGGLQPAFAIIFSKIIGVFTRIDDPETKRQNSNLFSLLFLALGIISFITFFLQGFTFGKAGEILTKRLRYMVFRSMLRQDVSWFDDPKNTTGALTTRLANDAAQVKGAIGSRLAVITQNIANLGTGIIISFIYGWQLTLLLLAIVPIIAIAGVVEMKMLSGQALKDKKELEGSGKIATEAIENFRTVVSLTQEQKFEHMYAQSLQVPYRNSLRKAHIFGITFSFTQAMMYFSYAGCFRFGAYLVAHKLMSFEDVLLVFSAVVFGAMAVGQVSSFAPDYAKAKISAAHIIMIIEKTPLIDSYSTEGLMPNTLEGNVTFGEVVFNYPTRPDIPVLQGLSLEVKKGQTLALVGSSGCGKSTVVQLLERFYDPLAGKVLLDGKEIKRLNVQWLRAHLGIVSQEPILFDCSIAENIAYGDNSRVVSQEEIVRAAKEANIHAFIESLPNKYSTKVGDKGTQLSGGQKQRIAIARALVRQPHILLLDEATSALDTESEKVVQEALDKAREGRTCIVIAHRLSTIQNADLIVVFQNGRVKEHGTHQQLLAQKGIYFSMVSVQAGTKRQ

Row | SMILES | inhibition at 1 h, 2 µM (MDR1 (ABCB1, P-gp) [2]) [%] | inhibition [5] | inhibition at 1 h, 10 µM (MDR1 (ABCB1, P-gp) [7]) [%] | Ki (Protease [8]) [µM] | inhibition at 1 h, 10 µM (BCRP (ABCG2) [9]) [%] | Ki (Protease [10]) [µM] | inhibition at 1 h, 2 µM (BCRP (ABCG2) [12]) [%] | Ki (Protease [13]) [µM] | IC50 at 72 h [14] [µM] | IC50 at 72 h [15] [µM] | IC50 at 72 h [16] [µM] | IC50 at 72 h [17] [µM] | inhibition [18] | other results
1 | CC(C)(C)NC(=O)[C@@H]1CN(Cc2cccnc2)CCN1C[C@@H](O)C[C@@H](Cc1ccccc1)C(=O)N[C@H]1c2ccccc2C[C@H]1O |  |  |  |  |  |  |  |  |  |  |  |  |  | inhibition [1]: Active
2 | COc1cc2c(cc1OC)CN(CCc1ccc(NC(=O)c3cccc4c(=O)c5cccc(OC)c5[nH]c34)cc1)CC2 | 110 |  |  |  |  |  |  |  |  |  |  |  |  | 
3 | O=C[C@H](Cc1ccccc1)N(Cc1ccccc1)C(=O)N(Cc1ccccc1)N1CCCCC1 | 1.8 | inactive | 15 | 1120 | 8.8 | 993 | 1.8 | 463 |  |  |  |  |  | IC50 at 72 h [3]: 12.8 µM; IC50 at 72 h [4]: 17.6 µM; IC50 at 72 h [6]: 11.2 µM; IC50 at 72 h [11]: 12.8 µM
4 | O=C[C@H](Cc1ccc(O)cc1)NC(=O)N(Cc1ccccc1)N1CCCCC1 | 1.1 | inactive | 3 | 342 | 2.5 | 306 | 0.9 | 395 | 52.4 | 47.9 | 58.6 | 71.2 |  | 
5 | O=C[C@H](Cc1ccccc1)NC(=O)N(Cc1cccc(O)c1)N1CCCCC1 | 4.6 |  | 4.8 | 242 | 8.4 | 144 | 2.5 | 272 | 35.3 | 23.1 | 42.1 | 43.5 | Active | 
6 | CN(C)N(Cc1ccccc1)C(=O)N[C@H](C=O)Cc1ccccc1 | 2.3 | inactive | 8.1 | 406 | 8.1 | 492 | 0.2 | 528 | 56.3 | 57.2 | 68.8 | 100 |  | 
7 | O=C[C@H](Cc1ccccc1)NC(=O)N(Cc1ccccc1)N1CCOCC1 | 7.1 | inactive | 11.5 | 366 | 3.3 | 996 | 0.2 | 317 |  |  |  |  |  | Activity (NIH3T3): Not Active; Activity (HEK293 [19]): Not Active; IC50 at 72 h [20]: 79.8 µM; Activity (HEK293 [21]): Not Active
8 | O=C[C@H](Cc1ccccc1)NC(=O)N(Cc1ccccc1)N1CCCCC1 | 5.5 |  | 6.4 | 257 | 0.3 | 292 | 0.2 | 172 | 37.6 | 34.8 | 42.6 | 48.6 | Active | 
9 | CC(C)(C)NC(=O)[C@@H]1C[C@@H]2CCCC[C@@H]2CN1C[C@@H](O)[C@H](Cc1ccccc1)NC(=O)[C@H](CC(N)=O)NC(=O)c1ccc2ccccc2n1 |  |  |  |  |  |  |  |  |  |  |  |  |  | IC50 at 72 h [22]: 49 µM; Activity (HEK293 [19]): Not Active; IC50 at 72 h [20]: 37 µM; Activity (HEK293 [21]): Not Active
10 | COc1cccc(CN(C(=O)N[C@H](C=O)Cc2ccccc2)N2CCCCC2)c1 | 7.7 |  | 22.7 | 410 | 8.1 | 334 | 0.9 | 320 | 42.6 | 37.2 | 39.4 | 46.8 | Active | 
